Data taken from ChEMBL document CHEMBL1140405, “6-Acylamino-2-aminoquinolines as potent melanin-concentrating hormone 1 receptor antagonists. Identification, structure-activity relationship, and investigation of binding mode” (J Med Chem, 2005).
Values after ≈ are worked out from the molar mass of the structure shown. Values joined by “and” are separate entries in the source; they are usually repeats but may differ in a detail not shown here. Equal entries are not always repeated.

Key:
[1] = target: Melanin-concentrating hormone receptor 2 (Homo sapiens, UniProt Q969V1); test: Displacement of 30 pM [125I]-MCH from human MCH2R expressed in CHO-K1 in whole-cell binding assay
[2] = target: T1, 5-hydroxytryptamine receptor 2C (Homo sapiens, UniProt P28335); test: Inhibitory concentration against human 5-hydroxytryptamine 2C receptor expressed in CHO-K1 cells using [3H]mesulergine; type: cell-based
T1 sequence (P28335 whole entry): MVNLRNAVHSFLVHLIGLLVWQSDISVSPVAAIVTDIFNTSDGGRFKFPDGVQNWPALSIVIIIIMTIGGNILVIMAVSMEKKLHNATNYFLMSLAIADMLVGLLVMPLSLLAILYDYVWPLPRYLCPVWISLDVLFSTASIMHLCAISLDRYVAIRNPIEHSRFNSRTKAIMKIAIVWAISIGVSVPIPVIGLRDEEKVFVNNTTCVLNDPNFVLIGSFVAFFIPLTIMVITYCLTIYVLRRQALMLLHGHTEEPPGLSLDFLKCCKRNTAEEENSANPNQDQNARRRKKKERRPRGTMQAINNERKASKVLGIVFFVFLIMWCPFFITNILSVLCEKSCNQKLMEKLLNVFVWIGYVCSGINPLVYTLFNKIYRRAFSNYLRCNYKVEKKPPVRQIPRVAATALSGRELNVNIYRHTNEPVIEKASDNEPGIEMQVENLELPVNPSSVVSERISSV
In short: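 SPA competition binding on purchased membranes from CHO-K1 cells expressing h5-HT2c (4 μg/well), with YSi-WGA beads (0.4 mg/well) and [3H]mesulergine tracer, across various test-compound concentrations. Buffer is 50 mM Tris pH 7.7, 50 mM MgCl2 and 0.1% pargyline. Nonspecific binding uses 1 μM cold mesulergine. IC50 is taken by nonlinear regression.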

[3] = Solubility was determined by addition of 10 mM DMSO solution of test compound to PBS (pH 7) until opalescence
[4] = target: Melanin-concentrating hormone receptor 1 (Homo sapiens, UniProt Q99705); test: Displacement of 150p M [125I]MCH from human MCH1R expressed in CHO-K1 cells at 10 uM; type: cell-based
[5] = target: 5-hydroxytryptamine receptor 1B (Homo sapiens, UniProt P28222); test: Inhibitory concentration against 5-hydroxytryptamine 1B receptor
[6] = target: D(3) dopamine receptor (Homo sapiens, UniProt P35462); test: Inhibitory concentration against dopamine receptor D3
[7] = target: T2, Muscarinic acetylcholine receptor M2 (Homo sapiens, UniProt P08172); test: Inhibitory concentration against muscarinic acetylcholine receptor M2
T2 sequence (P08172 whole entry): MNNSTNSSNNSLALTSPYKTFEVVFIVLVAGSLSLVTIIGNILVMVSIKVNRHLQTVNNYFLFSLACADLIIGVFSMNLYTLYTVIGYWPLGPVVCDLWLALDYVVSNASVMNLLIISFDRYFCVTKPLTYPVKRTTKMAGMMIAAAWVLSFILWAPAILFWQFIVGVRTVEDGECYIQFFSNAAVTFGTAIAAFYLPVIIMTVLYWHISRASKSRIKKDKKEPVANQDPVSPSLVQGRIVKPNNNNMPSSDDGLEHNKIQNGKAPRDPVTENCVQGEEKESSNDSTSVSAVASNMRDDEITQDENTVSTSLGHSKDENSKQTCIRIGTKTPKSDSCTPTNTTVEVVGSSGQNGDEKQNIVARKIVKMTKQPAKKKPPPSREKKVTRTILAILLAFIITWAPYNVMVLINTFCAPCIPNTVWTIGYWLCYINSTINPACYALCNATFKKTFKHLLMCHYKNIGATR

[8] = target: Histamine H1 receptor (Homo sapiens, UniProt P35367); test: Inhibitory concentration against histamine H1 receptor
[9] = target: 5-hydroxytryptamine receptor 2A (Homo sapiens, UniProt P28223); test: Inhibitory concentration against 5-hydroxytryptamine 2A receptor
[10] = target: T3, Muscarinic acetylcholine receptor M1 (Homo sapiens, UniProt P11229); test: Inhibitory concentration against muscarinic acetylcholine receptor M1
T3 sequence (P11229 whole entry): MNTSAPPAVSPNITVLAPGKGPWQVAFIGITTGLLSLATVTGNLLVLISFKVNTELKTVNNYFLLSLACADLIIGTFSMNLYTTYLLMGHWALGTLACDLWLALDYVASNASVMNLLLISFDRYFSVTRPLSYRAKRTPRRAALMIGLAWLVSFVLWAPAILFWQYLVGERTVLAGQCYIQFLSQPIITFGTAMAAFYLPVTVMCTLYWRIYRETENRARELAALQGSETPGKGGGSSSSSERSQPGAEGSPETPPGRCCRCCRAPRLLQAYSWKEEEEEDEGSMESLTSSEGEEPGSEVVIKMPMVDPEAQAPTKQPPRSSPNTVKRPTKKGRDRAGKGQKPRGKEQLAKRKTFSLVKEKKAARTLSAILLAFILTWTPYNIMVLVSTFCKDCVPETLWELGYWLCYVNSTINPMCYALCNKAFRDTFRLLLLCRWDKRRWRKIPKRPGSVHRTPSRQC

[11] = target: D(1A) dopamine receptor (Homo sapiens, UniProt P21728); test: Inhibitory concentration against dopamine receptor D1
[12] = target: T4, Adrenergic receptor alpha-2 (Homo sapiens, UniProt P08913+P18825+P18089); test: Inhibitory concentration against alpha-2 adrenergic receptor; type: protein assay
T4 sequence (P08913 whole entry): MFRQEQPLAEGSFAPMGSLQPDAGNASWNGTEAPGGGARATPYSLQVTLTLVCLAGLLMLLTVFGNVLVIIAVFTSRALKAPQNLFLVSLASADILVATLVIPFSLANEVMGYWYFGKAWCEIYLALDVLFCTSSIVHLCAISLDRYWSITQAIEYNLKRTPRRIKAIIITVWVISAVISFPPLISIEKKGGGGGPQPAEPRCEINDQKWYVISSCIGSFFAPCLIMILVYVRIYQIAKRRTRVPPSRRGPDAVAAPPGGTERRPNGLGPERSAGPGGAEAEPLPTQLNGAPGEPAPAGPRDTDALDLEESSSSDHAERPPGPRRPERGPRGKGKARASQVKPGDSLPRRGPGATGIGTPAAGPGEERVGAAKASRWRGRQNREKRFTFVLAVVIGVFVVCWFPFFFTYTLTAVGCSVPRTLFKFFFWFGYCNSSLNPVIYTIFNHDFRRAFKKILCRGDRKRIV
T4 sequence (P18825 whole entry): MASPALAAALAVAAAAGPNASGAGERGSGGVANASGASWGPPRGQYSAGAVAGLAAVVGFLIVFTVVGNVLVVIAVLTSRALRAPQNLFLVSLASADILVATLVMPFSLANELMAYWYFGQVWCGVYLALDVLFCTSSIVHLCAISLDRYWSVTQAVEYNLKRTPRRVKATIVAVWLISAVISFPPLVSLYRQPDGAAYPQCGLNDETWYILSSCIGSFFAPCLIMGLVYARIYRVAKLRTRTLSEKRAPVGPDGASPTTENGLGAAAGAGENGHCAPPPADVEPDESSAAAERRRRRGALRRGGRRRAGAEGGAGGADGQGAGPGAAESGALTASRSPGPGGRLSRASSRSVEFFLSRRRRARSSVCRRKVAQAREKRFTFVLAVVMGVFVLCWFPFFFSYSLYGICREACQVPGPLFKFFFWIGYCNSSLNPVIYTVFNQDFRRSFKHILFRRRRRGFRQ
T4 sequence (P18089 whole entry): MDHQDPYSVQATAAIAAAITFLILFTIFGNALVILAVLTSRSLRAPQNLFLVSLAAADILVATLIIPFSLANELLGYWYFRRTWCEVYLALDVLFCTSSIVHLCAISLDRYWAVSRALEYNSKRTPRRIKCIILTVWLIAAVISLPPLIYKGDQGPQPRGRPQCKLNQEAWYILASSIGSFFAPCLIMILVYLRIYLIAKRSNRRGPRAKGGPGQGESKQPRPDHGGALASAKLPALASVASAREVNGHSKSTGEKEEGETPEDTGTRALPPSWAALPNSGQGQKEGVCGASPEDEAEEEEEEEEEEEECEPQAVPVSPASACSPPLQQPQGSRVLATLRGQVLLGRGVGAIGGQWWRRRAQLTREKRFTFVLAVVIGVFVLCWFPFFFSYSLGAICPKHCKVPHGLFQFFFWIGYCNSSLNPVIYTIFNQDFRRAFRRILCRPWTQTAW

[13] = target: Sodium-dependent dopamine transporter (Homo sapiens, UniProt Q01959); test: Inhibitory concentration against dopamine transporter
[14] = target: Histamine H2 receptor (Homo sapiens, UniProt P25021); test: Inhibitory concentration against histamine H2 receptor
Sequence of Histamine H2 receptor (P25021 whole entry): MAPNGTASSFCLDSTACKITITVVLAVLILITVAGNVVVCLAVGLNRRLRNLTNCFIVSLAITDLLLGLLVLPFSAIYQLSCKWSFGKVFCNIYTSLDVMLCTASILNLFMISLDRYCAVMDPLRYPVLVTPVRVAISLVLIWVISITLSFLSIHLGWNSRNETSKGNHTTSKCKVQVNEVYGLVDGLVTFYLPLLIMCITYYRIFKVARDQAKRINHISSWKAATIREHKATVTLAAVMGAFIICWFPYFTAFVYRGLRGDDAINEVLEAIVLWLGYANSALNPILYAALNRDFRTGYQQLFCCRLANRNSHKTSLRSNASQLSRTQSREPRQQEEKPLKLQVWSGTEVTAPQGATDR

Sequence of Melanin-concentrating hormone receptor 1 (Q99705 whole entry): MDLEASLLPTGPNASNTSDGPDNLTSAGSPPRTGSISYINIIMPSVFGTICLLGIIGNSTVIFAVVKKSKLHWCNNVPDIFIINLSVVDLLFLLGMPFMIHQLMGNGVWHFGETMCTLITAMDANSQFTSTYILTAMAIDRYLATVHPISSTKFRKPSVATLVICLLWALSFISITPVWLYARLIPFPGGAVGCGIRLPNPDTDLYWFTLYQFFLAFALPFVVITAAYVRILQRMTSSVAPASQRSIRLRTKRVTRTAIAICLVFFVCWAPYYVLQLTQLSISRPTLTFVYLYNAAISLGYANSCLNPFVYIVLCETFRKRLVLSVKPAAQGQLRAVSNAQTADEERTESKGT
Sequence of Melanin-concentrating hormone receptor 2 (Q969V1 whole entry): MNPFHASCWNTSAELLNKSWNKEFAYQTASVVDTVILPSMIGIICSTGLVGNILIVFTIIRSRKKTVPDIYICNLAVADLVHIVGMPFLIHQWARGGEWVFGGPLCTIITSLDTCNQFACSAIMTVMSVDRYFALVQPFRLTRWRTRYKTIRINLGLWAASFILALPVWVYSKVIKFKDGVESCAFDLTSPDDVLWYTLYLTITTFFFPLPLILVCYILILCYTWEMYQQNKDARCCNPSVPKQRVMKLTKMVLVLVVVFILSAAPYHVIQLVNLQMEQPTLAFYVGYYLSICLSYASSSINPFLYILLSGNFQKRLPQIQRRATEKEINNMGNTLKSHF
Sequence of 5-hydroxytryptamine receptor 1B (P28222 whole entry): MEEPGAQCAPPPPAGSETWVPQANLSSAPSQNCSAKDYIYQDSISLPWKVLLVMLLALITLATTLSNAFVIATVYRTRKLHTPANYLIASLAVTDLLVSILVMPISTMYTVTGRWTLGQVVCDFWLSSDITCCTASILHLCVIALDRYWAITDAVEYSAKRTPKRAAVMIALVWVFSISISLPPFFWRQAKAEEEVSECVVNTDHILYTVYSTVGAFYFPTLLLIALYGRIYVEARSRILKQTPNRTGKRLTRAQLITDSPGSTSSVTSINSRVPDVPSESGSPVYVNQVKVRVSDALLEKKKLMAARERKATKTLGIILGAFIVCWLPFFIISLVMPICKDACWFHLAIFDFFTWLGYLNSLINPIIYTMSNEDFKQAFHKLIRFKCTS
Sequence of Sodium-dependent dopamine transporter (Q01959 whole entry): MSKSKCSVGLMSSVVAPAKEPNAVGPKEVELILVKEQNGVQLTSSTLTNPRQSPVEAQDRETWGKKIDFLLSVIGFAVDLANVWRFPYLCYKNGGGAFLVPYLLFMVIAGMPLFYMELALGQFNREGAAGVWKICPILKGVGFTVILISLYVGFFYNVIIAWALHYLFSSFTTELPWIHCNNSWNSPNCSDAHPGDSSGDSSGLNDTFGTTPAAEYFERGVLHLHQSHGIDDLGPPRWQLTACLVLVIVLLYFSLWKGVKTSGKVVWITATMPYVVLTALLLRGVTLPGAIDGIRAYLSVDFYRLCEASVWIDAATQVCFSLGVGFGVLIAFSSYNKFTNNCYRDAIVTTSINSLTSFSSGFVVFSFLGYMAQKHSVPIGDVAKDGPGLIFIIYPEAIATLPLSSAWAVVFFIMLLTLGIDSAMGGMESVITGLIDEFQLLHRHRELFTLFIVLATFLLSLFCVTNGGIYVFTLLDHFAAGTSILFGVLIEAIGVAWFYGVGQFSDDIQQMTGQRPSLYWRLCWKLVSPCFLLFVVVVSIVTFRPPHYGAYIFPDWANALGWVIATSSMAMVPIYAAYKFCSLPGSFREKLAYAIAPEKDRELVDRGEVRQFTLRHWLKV
Sequence of D(3) dopamine receptor (P35462 whole entry): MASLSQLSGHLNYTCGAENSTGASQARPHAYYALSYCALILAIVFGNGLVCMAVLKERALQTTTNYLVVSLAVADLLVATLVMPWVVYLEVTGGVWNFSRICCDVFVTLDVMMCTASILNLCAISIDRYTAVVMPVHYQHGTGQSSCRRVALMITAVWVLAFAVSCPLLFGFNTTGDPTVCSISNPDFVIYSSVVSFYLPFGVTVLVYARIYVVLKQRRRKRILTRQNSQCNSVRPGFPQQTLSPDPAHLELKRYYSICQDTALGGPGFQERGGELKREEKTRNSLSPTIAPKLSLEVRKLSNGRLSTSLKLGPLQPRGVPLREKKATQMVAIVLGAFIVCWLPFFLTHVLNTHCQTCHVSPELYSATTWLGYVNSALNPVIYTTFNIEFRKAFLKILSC
Sequence of D(1A) dopamine receptor (P21728 whole entry): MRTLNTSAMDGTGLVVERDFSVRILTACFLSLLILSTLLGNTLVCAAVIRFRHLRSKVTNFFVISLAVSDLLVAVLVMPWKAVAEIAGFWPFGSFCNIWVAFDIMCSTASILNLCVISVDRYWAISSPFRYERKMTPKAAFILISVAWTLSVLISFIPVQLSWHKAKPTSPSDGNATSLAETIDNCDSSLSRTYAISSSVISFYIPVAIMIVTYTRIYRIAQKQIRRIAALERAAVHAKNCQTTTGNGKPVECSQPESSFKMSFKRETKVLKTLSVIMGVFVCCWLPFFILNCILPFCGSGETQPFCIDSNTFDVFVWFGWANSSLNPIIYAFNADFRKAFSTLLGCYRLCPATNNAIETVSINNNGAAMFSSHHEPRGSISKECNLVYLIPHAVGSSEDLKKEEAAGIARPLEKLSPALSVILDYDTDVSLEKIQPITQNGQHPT
Sequence of 5-hydroxytryptamine receptor 2A (P28223 whole entry): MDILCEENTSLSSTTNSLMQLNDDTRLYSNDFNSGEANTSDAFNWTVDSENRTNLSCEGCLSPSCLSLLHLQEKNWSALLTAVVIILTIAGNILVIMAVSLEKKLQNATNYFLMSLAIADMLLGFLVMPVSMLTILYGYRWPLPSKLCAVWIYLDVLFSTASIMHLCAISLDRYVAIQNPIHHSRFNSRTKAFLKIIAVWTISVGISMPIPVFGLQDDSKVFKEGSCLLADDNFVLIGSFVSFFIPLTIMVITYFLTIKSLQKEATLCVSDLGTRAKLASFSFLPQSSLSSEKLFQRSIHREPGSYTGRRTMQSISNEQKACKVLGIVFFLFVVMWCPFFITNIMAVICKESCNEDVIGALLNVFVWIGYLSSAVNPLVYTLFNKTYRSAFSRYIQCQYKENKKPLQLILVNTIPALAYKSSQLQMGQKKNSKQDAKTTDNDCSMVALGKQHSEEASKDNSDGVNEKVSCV
Sequence of Histamine H1 receptor (P35367 whole entry): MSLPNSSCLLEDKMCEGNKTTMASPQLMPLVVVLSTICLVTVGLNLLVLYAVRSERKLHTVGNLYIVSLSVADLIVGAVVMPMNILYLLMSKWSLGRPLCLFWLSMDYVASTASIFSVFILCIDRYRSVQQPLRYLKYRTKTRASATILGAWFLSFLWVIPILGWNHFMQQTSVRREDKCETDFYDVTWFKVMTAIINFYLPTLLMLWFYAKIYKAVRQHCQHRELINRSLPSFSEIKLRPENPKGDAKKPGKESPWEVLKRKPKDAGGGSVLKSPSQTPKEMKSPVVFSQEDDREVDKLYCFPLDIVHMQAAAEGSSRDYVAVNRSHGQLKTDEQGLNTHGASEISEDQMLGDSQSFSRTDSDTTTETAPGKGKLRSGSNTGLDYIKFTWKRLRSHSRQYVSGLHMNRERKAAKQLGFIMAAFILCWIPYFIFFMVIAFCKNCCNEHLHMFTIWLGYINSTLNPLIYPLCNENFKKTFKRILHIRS

Structure (SMILES): Cc1cc(N2CCNCC2)nc2ccc(NC(=O)COc3ccc(Cl)cc3Cl)cc12
- IC50 [1]: 3.7 µM
- IC50 [2]: 2 µM
- solubility kinetic ([3]; buffer): 25 µM (≈ 11.1 µg/mL)

Structure (SMILES): Cc1cc(N2CCOCC2)nc2ccc(NC(=O)COc3ccc(Cl)cc3Cl)cc12
- solubility kinetic ([3]; PBS): 10 µM (≈ 4.46 µg/mL)

Structure (SMILES): Cc1cc(N2CCC(N3CCCC3)CC2)nc2ccc(NC(=O)COc3ccc(OC(F)(F)F)cc3)cc12
- IC50 [1]: 6.3 µM

Structure (SMILES): COc1ccc(OC)c(/C=C/C(=O)Nc2ccc3nc(N4CCN(C)CC4)cc(C)c3c2)c1
- inhibition [4]: 47%

Structure (SMILES): Cc1cc(OCCN(C)C)nc2ccc(NC(=O)COc3ccc(Cl)cc3Cl)cc12
- IC50 [5]: 0.2 µM
- IC50 [1]: 8.7 µM
- IC50 [6]: 0.0013 µM
- IC50 [7]: 4.5 µM
- IC50 [8]: 3.5 µM
- IC50 [9]: 0.61 µM
- IC50 [2]: 2.6 µM and 2.5 µM
- IC50 [10]: 1.7 µM
- IC50 [11]: 7.5 µM
- IC50 [12]: 0.25 µM
- IC50 [13]: > 10 µM
- IC50 [14]: 0.87 µM

Structure (SMILES): Cc1cc(NCCCN(C)C)nc2ccc(NC(=O)COc3ccc(OC(F)(F)F)cc3)cc12
- IC50 [1]: 7.1 µM
- IC50 [2]: 4 µM

Structure (SMILES): CCN1CCN(c2cc(C)c3cc(NC(=O)/C=C/c4ccccc4OC(C)C)ccc3n2)CC1
- inhibition [4]: 41%

Structure (SMILES): Cc1cc(N(C)CCN(C)C)nc2ccc(NC(=O)COc3ccc(Cl)cc3Cl)cc12
- IC50 [1]: 4.5 µM
- solubility kinetic ([3]; PBS): 80 µM (≈ 36.9 µg/mL)

Structure (SMILES): Cc1cc(N2CCN(C)CC2)nc2ccc(NC(=O)COc3ccc(Cl)cc3Cl)cc12
- IC50 [1]: > 10 µM
- IC50 [2]: 0.61 µM
- solubility kinetic ([3]; buffer): 25 µM (≈ 11.5 µg/mL)

Structure (SMILES): Cc1cc(N2CC3CC2CN3)nc2ccc(NC(=O)COc3ccc(OC(F)(F)F)cc3)cc12 (stereo not drawn)
- IC50 [1]: 6.8 µM
- solubility kinetic ([3]; PBS): 150 µM (≈ 70.9 µg/mL)

Structure (SMILES): Cc1cc(N2CCNCC2)nc2ccc(NC(=O)/C=C/c3ccc(OC(F)(F)F)cc3)cc12
- IC50 [1]: > 10 µM
- IC50 [2]: 1.1 µM
- solubility kinetic ([3]; buffer): 25 µM (≈ 11.4 µg/mL)

Structure (SMILES): Cc1cc(N2CCN(c3ncccn3)CC2)nc2ccc(NC(=O)COc3ccc(Cl)cc3Cl)cc12
- inhibition [4]: 41%

Structure (SMILES): Cc1cc(N2CCCNCC2)nc2ccc(NC(=O)/C=C/c3ccc(OC(F)(F)F)cc3)cc12
- IC50 [2]: 1.6 µM
